Test results reported in ChEMBL document CHEMBL1123220, “Structure-activity studies of 16-methoxy-16-methyl prostaglandins” (1986).

Columns and labels:
[1] = system: Rattus norvegicus; experiment: Compound was evaluated for antisecretion activity using stomach perfusion test in the anesthetized rat (iv administration); format: functional; conditions: read-out: ID50 (the source's name)
[2] = system: Mus musculus; experiment: Compound was evaluated for diarrheal effect in mice (po administration); format: functional
In short: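 Mice fasted 24 h, then given logarithmically graded oral doses of 100–4000 μg/kg. Animals caged singly on blotting paper for 1 h, and stool dampness spots scored on a 0–4 scale. ED50 calculated by the Miller–Tainter method.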

[3] = system: Cricetinae gen. sp.; experiment: (§1) Antifertility activity was determined in hamsters (two to six dose levels, 6-18 animals per group) treated subcutaneously (sc) from day 4 to day 6 of gestation.; format: functional, Mesocricetus auratus
In short: (§2)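 Syrian Golden hamsters dosed sc on three consecutive days, gestation days 4 to 6. Two to six dose levels, 6–18 animals per group. Animals killed on day 10 of gestation, and implantation sites and live fetuses counted.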

[4] = system: Cricetinae gen. sp.; experiment: Antifertility activity was determined in hamsters (two to six dose levels, 6-18 animals per group) treated subcutaneously (sc) from day 4 to day 6 of gestation; format: functional, Mesocricetus auratus; in short: as §2
[5] = Ratio of ED50 for diarrhea to ID50 (antisecretory activity); format: functional
[6] = system: Rattus norvegicus; experiment: Compound was evaluated for antisecretion activity using stomach perfusion test in the anesthetized rat (ig administration); format: functional; conditions: for ED50: Rattus norvegicus, Stomach, po, read-out: ID50 (the source's name)
[7] = system: Rattus norvegicus; experiment: Compound was evaluated for antisecretion activity using stomach perfusion test in the anesthetized rat (iv administration); At the dose of 500 ug/kg, some animals died; format: functional; conditions: read-out: ID50 (the source's name)
[8] = system: Cricetinae gen. sp.; experiment: as §1; format: functional, Cricetulus griseus; in short: as §2
[9] = system: Rattus norvegicus; experiment: Compound was evaluated for antisecretion activity using stomach perfusion test in the anesthetized rat (iv administration) in experiment 1; format: functional; conditions: read-out: ID50 (the source's name)
In short: (§3)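 Stomach perfusion in anesthetized rats. Gastric hypersecretion driven by continuous iv histamine infusion at 1.5 mg/kg per hour. Compound given iv. ID50 read from a plot of response, as percent of control, against log dose.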

[10] = system: Rattus norvegicus; experiment: Compound was evaluated for antisecretion activity using stomach perfusion test in the anesthetized rat (iv administration) in experiment 2; format: functional; conditions: read-out: ID50 (the source's name); in short: as §3
[11] = Mus musculus, po, read-out: ED50

Row | SMILES | ED50 [1] [mg/kg] | ED50 [2, 11] [mg/kg] | ED50 [3] [mg/kg] | ED50 [4] [mg/kg] | other results
1 | CCCC[C@@](C)(OC)[C@@H](O)/C=C/C1[C@H](O)C[C@H](O)[C@@H]1C/C=C\CCCC(=O)OC (some centres not stated) | > 2 | > 4 | > 4 |  | 
2 | CCCC[C@@](C)(OC)[C@H](O)/C=C/C1[C@H](O)CC(=O)[C@@H]1CCCCCCC(=O)OC (some centres not stated) | 0.0045 | 1.35 |  | > 2.5 | Ratio [5]: 300; ID50 [6]: 0.015 mg/kg; ED50 [6]: 0.015 mg/kg
3 | CCCC[C@@](C)(OC)[C@@H](O)/C=C/C1[C@H](O)CC(=O)[C@@H]1C/C=C\CCCC(=O)OC (some centres not stated) |  |  |  | > 1 | 
4 | CCCCC[C@H](O)/C=C/[C@H]1[C@H](O)CC(=O)[C@@H]1C/C=C\CCCC(=O)O [DINOPROSTONE] | 0.026 | 1.5 | 0.7 |  | Ratio [5]: 58; ED50 [6]: > 0.1 mg/kg
5 | CCCC[C@](C)(OC)[C@H](O)/C=C/C1[C@H](O)CC(=O)[C@@H]1C/C=C\CCCC(=O)OC (some centres not stated) | 0.5 | 0.479 |  | > 1 | 
6 | CCCC[C@](C)(OC)[C@@H](O)/C=C/C1[C@H](O)CC(=O)[C@@H]1C/C=C\CCCC(=O)OC (some centres not stated) | 1.5 | 0.912 |  | > 1 | 
7 | CCCC[C@@](C)(OC)[C@@H](O)/C=C/C1[C@H](O)CC(=O)[C@@H]1CCCCCCC(=O)OC (some centres not stated) | > 1 | > 4 |  | > 2.5 | 
8 | CCCC[C@@](C)(OC)[C@H](O)/C=C/C1[C@H](O)CC(=O)[C@@H]1C/C=C\CCCC(=O)OC (some centres not stated) | 0.0072 | 0.757 |  | > 1 | Ratio [5]: 105
9 | CCCC[C@@](C)(OC)[C@H](O)/C=C/C1[C@H](O)C[C@H](O)[C@@H]1C/C=C\CCCC(=O)OC (some centres not stated) | 1.5 | 0.888 | 0.6 |  | 
10 | CCCC[C@](C)(OC)[C@@H](O)/C=C/C1[C@H](O)CC(=O)[C@@H]1CCCCCCC(=O)OC (stereo in doubt; form 1) | > 3 |  |  | > 2.5 | ED50 [2]: >4 mg/kg
11 | CCCCC(OC)[C@H](O)/C=C/C1[C@H](O)CC(=O)[C@@H]1CCCCCCC(=O)O (some centres not stated) |  |  |  |  | ED50 [6]: > 0.1 mg/kg
12 | CCCC[C@](C)(OC)[C@H](O)/C=C/C1[C@H](O)C[C@H](O)[C@@H]1C/C=C\CCCC(=O)OC (some centres not stated) | > 2 | 1.81 | 1.5 |  | 
13 | CCCCC[C@H](O)/C=C/[C@@H]1[C@@H](C/C=C\CCCC(=O)O)[C@@H](O)C[C@H]1O [DINOPROST] |  | 0.57 |  |  | ED50 [7]: > 0.3 mg/kg; ED50 [8]: 0.06 mg/kg
14 | CCCC[C@@H](OC)[C@H](O)/C=C/C1[C@H](O)CC(=O)[C@@H]1C/C=C\CCCC(=O)O (some centres not stated) | > 0.05 |  |  |  | 
15 | CCCC[C@](C)(OC)[C@@H](O)/C=C/C1[C@H](O)CC(=O)[C@@H]1CCCCCCC(=O)OC (stereo in doubt; form 2) |  |  |  |  | ED50 [9]: 0.1 mg/kg; ED50 [2]: 0.774 mg/kg; ED50 [10]: 0.3 mg/kg
16 | CCCC[C@](C)(OC)[C@@H](O)/C=C/C1[C@H](O)C[C@H](O)[C@@H]1C/C=C\CCCC(=O)OC (some centres not stated) | > 4 | > 4 | > 4 |  | 
17 | CCCCC[C@H](O)/C=C/[C@H]1[C@H](O)CC(=O)[C@@H]1CCCCCCC(=O)O [ALPROSTADIL] | 0.0285 | 1.02 | 1.8 |  | Ratio [5]: 36
